In ChEMBL document CHEMBL1122098, “2-Amino-4,7-dimethoxyindan derivatives: synthesis and assessment of dopaminergic and cardiovascular actions” (1982):

What was measured:
Format in all cases: functional
[1] = organism: Rattus norvegicus; assay: Tested for the alteration in rat CNS transmitter synthesis by […] of 5-HTP from olfactory tubercle; set-up: concentration or dose not given beside the values
Method in brief: (§1)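 Rat in vivo synthesis-index model (Carlsson): test compound 4.0 mg/kg sc given 30 min before GBL 750 mg/kg ip in distilled water; apomorphine 4.0 mg/kg sc 5 min before GBL. Five min after GBL, NSD 1015 100 mg/kg ip in saline; decapitation 30 min later. Dopa in caudate nucleus and 5-HTP in olfactory tubercle measured, expressed as percent of saline+GBL control; p < 0.05 criterion.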

[2] = organism: Rattus norvegicus; assay: Tested for the alteration in rat CNS transmitter synthesis by […] of Dopa from caudate nucleus; set-up: concentration or dose not given beside the values; method in brief: as §1
[3] = organism: Felis catus; assay: Tested for the inhibition of cardioaccelerator nerves in cat; settings: read-out: ID50 (the source's name)
Method in brief: (§2)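 Cats 2-4 kg, either sex, anesthetized with pentobarbital sodium 30 mg/kg ip, pretreated with atropine sulfate 0.2 mg/kg iv. Compounds in saline given as iv bolus via femoral catheter. Blood pressure and heart rate recorded. Right cardioaccelerator nerve stimulated at 2 Hz, 5-ms pulses, 20–25 V supramaximal; inhibition of the positive chronotropic response measured, with ED50 calculated. Haloperidol 100 µg/kg iv given beforehand for blockade.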

[4] = Tested for the ratio between rat rotation and the potency to apomorphine
Method in brief: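 Rats with unilateral substantia nigra 6-hydroxydopamine lesions (6 µg in 3 µl). HCl salts in saline given sc, screened at 2 mg/kg; contralateral turns recorded automatically for at least 1 h as turns per hour. Dose-response curves used 4-5 animals; potency ratio to apomorphine with 95% CI calculated over 60 min after dosing.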

[5] = test system: Felis catus; assay: Tested for the percent change in blood pressure after administration in cat; method in brief: as §2
[6] = test system: Felis catus; assay: Tested for the change in heart rate after administration in cat; method in brief: as §2

Row | Structure (SMILES) | Control [1] [%] | Control [2] [%] | ED50 [3] [µmol/kg] | Ratio [4] | BP change [5] [%] | HR [6] [beats min-1]
1 | CCCNC1Cc2c(OC)ccc(OC)c2C1 | 104.7 | 79.1 | 1.1 | 7.4 | 0.7 | -3.2
2 | CNC1CCc2c(OC)ccc(OC)c2C1 (configuration not stated) | 33.2 | 103.8 |  | 3.9 |  | 
3 | COc1ccc(OC)c2c1CC(N)C2 | 109.7 | 94 | 1.55 | 8.7 | 6.3 | 0
4 | CN1CCc2cccc3c2[C@H]1Cc1ccc(O)c(O)c1-3 [APOMORPHINE] |  | 18.3 | 0.103 | 1 |  | 
5 | COc1ccc(OC)c2c1CC(N(C)C)C2 |  |  | 1.16 | 0.019 | 51.8 | 3.2
6 | CNC1Cc2c(OC)ccc(OC)c2C1 | 94.7 | 67.9 | 1.23 | 8.2 | 28.1 | 2.5
7 | COc1ccc(OC)c2c1CC(NC(C)C)C2 |  |  | 1.1 |  | 3.8 | 0
8 | CCCN(CCC)C1Cc2c(OC)ccc(OC)c2C1 | 51.5 | 31.8 | 0.107 | 0.13 | -16.6 | -6.4
